In ChEMBL document CHEMBL5705890, “Antitumor activity of an allosteric inhibitor of centromere-associated protein-E” (Proc Natl Acad Sci U S A, 2010):

Columns and labels:
[1] = target: Centromere-associated protein E (Homo sapiens, UniProt Q02224, K184T); experiment: Binding affinity to human CENP-E K184T mutant assessed as inhibition constant
[2] = test system: A 172; experiment: Anticancer activity against human A-172 cells assessed as cell growth inhibition measured after 72 hrs by DAPI staining based analysis; type: functional
Method in brief: (§1)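 Cells were seeded and, after 24 h, DNA content was read as T0. Cells were then exposed to varying drug concentrations for a further 72 h (T72). Fixed cells were DAPI-stained and DNA content measured by automated imaging. T72 values were normalized to T0. GI50 is the concentration giving 50% growth inhibition between T0 and Ymax, obtained by curve fitting.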

[3] = test system: A-427; experiment: Anticancer activity against human A-427 cells assessed as cell growth inhibition measured after 72 hrs by DAPI staining based analysis; type: functional; method in brief: as §1
[4] = Anticancer activity against human COLO-704 cells assessed as cell growth inhibition measured after 72 hrs by DAPI staining based analysis; type: functional
Method in brief: (§2)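 Cells seeded, DAPI-stained DNA content of fixed cells read by imaging 24 h after seeding (T0), and again after a further 72 h exposure to a range of drug concentrations (T72). T72 values were normalized to T0. Curve fits gave the concentration producing 50% growth inhibition relative to T0 and Ymax (GI50).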

[5] = test system: Detroit 562; experiment: Anticancer activity against human Detroit 562 cells assessed as cell growth inhibition measured after 72 hrs by DAPI staining based analysis; type: functional; method in brief: as §2
[6] = test system: HuP-T4; experiment: Anticancer activity against human HuP-T4 cells assessed as cell growth inhibition measured after 72 hrs by DAPI staining based analysis; type: functional
[7] = Anticancer activity against human MV-522 cells assessed as cell growth inhibition measured after 72 hrs by DAPI staining based analysis; type: functional; details: MV522
[8] = Anticancer activity against human NCI-H322T cells assessed as cell growth inhibition measured after 72 hrs by DAPI staining based analysis; type: functional
[9] = test system: NCI-H747; experiment: Anticancer activity against human NCI-H747 cells assessed as cell growth inhibition measured after 72 hrs by DAPI staining based analysis; type: functional
[10] = test system: NCI-H82; experiment: Anticancer activity against human NCI-H82 cells assessed as cell growth inhibition measured after 72 hrs by DAPI staining based analysis; type: functional
[11] = test system: OVCAR-3; experiment: Anticancer activity against human OVCAR-3 cells assessed as cell growth inhibition measured after 72 hrs by DAPI staining based analysis; type: functional
[12] = test system: SW1783; experiment: Anticancer activity against human SW1783 cells assessed as cell growth inhibition measured after 72 hrs by DAPI staining based analysis; type: functional
[13] = test system: T84; experiment: Anticancer activity against human T84 cells assessed as cell growth inhibition measured after 72 hrs by DAPI staining based analysis; type: functional
[14] = test system: U-251; experiment: Anticancer activity against human U-251 cells assessed as cell growth inhibition measured after 72 hrs by DAPI staining based analysis; type: functional
[15] = test system: BFTC-905; experiment: Anticancer activity against human BFTC-905 cells assessed as cell doubling measured for 72 hrs by DAPI staining based analysis; type: functional
[16] = test system: C-33-A; experiment: Anticancer activity against human C-33-A cells assessed as cell doubling measured for 72 hrs by DAPI staining based analysis; type: functional
[17] = test system: CAL-62; experiment: Anticancer activity against human CAL-62 cells assessed as cell doubling measured for 72 hrs by DAPI staining based analysis; type: functional
[18] = test system: Caov-3 cell line; experiment: Anticancer activity against human Caov-3 cells assessed as cell doubling measured for 72 hrs by DAPI staining based analysis; type: functional
[19] = test system: CESS; experiment: Anticancer activity against human CESS cells assessed as cell doubling measured for 72 hrs by DAPI staining based analysis; type: functional
[20] = Anticancer activity against human COLO-704 cells assessed as cell doubling measured for 72 hrs by DAPI staining based analysis; type: functional
[21] = test system: CRO-AP2; experiment: Anticancer activity against human CRO-AP2 cells assessed as cell doubling measured for 72 hrs by DAPI staining based analysis; type: functional
[22] = test system: DBTRG-05MG; experiment: Anticancer activity against human DBTRG-05MG cells assessed as cell doubling measured for 72 hrs by DAPI staining based analysis; type: functional
[23] = test system: HeLa; experiment: Anticancer activity against human HeLa cells assessed as cell doubling measured for 72 hrs by DAPI staining based analysis; type: functional
[24] = test system: IGROV-1; experiment: Anticancer activity against human IGROV-1 cells assessed as cell doubling measured for 72 hrs by DAPI staining based analysis; type: functional
[25] = test system: MC-IXC; experiment: Anticancer activity against human MC-IXC cells assessed as cell doubling measured for 72 hrs by DAPI staining based analysis; type: functional
[26] = test system: NCI-H2052; experiment: Anticancer activity against human NCI-H2052 cells assessed as cell doubling measured for 72 hrs by DAPI staining based analysis; type: functional
[27] = test system: NCI-H209; experiment: Anticancer activity against human NCI-H209 cells assessed as cell doubling measured for 72 hrs by DAPI staining based analysis; type: functional
[28] = test system: NCI-H520; experiment: Anticancer activity against human NCI-H520 cells assessed as cell doubling measured for 72 hrs by DAPI staining based analysis; type: functional
[29] = test system: NCI-N87; experiment: Anticancer activity against human NCI-N87 cells assessed as cell doubling measured for 72 hrs by DAPI staining based analysis; type: functional
[30] = test system: OVCAR-8; experiment: Anticancer activity against human OVCAR-8 cells assessed as cell doubling measured for 72 hrs by DAPI staining based analysis; type: functional
[31] = Anticancer activity against human RDES cells assessed as cell doubling measured for 72 hrs by DAPI staining based analysis; type: functional, RD-ES
[32] = test system: SF-539; experiment: Anticancer activity against human SF-539 cells assessed as cell doubling measured for 72 hrs by DAPI staining based analysis; type: functional
[33] = test system: SK-UT-1; experiment: Anticancer activity against human SK-UT-1 cells assessed as cell doubling measured for 72 hrs by DAPI staining based analysis; type: functional
[34] = test system: SNB-75; experiment: Anticancer activity against human SNB-75 cells assessed as cell doubling measured for 72 hrs by DAPI staining based analysis; type: functional
[35] = test system: SW780; experiment: Anticancer activity against human SW780 cells assessed as cell doubling measured for 72 hrs by DAPI staining based analysis; type: functional
[36] = Anticancer activity against human TE 381.T cells assessed as cell doubling measured for 72 hrs by DAPI staining based analysis; type: functional
[37] = test system: HT-29; experiment: Antitumor activity against human HT-29 cells in xenograft model assessed as difference between median time to endpoint time of treated versus control group at 62.5 mg/kg; type: functional
[38] = test system: NCI-H460; experiment: Antitumor activity against human NCI-H460 cells in xenograft model assessed as difference between median time to endpoint time of treated versus control group at 125 mg/kg; type: functional
[39] = test system: MX1; experiment: Antitumor activity against human MX1 cells in xenograft model assessed as difference between median time to endpoint time of treated versus control group at 125 mg/kg; type: functional
[40] = test system: SK-OV-3; experiment: Antitumor activity against human SK-OV-3 cells in xenograft model assessed as difference between median time to endpoint time of treated versus control group at 125 mg/kg; type: functional
[41] = test system: A549; experiment: Antitumor activity against human A549 cells in xenograft model assessed as tumor growth delay at 125 mg/kg relative to control; type: functional
[42] = Antitumor activity against human MV-522 cells in xenograft model assessed as tumor growth delay at 62.5 mg/kg relative to control; type: functional

Sequence of Centromere-associated protein E (Q02224 whole entry K184T): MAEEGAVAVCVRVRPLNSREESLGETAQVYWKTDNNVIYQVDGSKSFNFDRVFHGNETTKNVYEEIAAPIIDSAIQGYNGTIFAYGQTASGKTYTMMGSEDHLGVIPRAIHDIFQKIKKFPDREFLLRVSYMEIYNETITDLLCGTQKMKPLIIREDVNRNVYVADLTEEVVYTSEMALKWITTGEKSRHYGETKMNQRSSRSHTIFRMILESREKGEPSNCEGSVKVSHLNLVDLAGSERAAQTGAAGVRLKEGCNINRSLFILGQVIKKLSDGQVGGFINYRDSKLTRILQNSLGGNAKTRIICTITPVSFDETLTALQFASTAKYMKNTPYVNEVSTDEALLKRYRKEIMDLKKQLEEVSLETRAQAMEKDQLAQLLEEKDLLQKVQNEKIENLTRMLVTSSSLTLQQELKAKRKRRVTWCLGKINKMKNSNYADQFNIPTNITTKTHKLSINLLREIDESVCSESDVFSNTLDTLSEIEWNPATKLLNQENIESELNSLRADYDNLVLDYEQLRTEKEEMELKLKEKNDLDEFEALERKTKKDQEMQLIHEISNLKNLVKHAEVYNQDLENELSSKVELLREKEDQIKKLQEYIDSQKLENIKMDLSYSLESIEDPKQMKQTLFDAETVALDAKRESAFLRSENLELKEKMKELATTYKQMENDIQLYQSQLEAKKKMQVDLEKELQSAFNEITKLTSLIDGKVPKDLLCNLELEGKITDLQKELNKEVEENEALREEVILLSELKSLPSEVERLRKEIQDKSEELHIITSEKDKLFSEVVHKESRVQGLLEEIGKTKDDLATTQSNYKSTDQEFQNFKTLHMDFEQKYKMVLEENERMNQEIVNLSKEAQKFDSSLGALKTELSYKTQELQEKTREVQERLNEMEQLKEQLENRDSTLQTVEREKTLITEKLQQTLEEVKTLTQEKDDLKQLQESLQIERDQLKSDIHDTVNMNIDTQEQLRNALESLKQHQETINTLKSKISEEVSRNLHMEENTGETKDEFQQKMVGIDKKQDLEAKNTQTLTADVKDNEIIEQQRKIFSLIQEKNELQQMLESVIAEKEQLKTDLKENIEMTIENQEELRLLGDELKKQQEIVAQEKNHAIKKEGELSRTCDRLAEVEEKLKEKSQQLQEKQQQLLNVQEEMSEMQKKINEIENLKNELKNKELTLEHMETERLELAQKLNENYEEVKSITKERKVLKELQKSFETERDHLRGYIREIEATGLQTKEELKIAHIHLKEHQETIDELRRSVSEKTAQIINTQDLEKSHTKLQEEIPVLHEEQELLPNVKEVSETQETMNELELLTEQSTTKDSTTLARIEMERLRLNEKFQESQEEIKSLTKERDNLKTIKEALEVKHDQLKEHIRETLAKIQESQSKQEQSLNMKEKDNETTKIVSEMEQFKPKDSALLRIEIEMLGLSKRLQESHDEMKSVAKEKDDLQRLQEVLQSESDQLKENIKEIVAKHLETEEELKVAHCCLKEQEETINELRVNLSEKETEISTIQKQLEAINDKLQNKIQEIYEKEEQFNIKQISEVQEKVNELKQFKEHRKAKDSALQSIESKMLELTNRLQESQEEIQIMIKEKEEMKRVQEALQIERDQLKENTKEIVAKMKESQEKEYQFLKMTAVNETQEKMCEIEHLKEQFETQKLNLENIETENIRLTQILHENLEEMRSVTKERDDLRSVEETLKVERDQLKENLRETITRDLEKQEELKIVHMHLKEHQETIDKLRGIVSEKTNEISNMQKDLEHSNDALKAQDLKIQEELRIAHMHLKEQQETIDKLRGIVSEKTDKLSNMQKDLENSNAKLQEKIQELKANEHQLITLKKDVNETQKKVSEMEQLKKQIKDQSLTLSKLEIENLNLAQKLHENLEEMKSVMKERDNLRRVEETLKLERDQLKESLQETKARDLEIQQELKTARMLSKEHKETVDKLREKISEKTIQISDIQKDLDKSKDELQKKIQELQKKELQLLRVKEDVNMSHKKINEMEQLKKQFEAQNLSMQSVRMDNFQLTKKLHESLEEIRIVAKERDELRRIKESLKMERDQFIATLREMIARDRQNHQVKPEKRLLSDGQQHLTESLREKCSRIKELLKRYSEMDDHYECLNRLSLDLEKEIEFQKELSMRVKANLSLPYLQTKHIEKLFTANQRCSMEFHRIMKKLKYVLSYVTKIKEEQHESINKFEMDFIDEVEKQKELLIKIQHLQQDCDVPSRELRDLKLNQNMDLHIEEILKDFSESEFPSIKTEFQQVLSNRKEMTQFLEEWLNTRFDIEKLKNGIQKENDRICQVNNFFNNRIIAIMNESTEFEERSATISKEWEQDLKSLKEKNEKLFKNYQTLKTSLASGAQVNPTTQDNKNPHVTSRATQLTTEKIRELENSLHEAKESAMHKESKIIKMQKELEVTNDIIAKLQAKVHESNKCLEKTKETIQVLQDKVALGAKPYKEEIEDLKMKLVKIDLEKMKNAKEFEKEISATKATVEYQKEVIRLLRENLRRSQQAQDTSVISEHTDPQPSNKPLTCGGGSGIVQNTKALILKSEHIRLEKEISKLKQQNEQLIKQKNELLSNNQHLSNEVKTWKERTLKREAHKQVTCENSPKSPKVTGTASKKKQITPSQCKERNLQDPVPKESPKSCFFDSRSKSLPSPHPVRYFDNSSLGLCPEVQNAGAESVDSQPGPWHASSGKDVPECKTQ

CC(C)Oc1ccc(C(=O)N[C@H](CNC(=O)CN(C)C)Cc2ccc(-c3cn4cccc([C@H](C)O)c4n3)cc2)cc1Cl [GSK-923295A]
Ki [1]: 12 nM | GI50 [2]: 27 nM | GI50 [3]: 97 nM | GI50 [4]: 69 nM | GI50 [5]: 35 nM | GI50 [6]: 158 nM | GI50 [7]: 48 nM | GI50 [8]: 25 nM | GI50 [9]: 163 nM | GI50 [10]: 18 nM | GI50 [11]: 42 nM | GI50 [12]: 34 nM | GI50 [13]: 75 nM | GI50 [14]: 26 nM | Activity [15]: 3.49 | Activity [16]: 3.13 | Activity [17]: 3.31 | Activity [18]: 2.17 | Activity [19]: 1.39 | Activity [20]: 2.48 | Activity [21]: 2.92 | Activity [22]: 1.33 | Activity [23]: 2.83 | Activity [24]: 2.69 | Activity [25]: 2.67 | Activity [26]: 2.09 | Activity [27]: 1.12 | Activity [28]: 2.15 | Activity [29]: 2.53 | Activity [30]: 3.26 | Activity [31]: 1.32 | Activity [32]: 2.08 | Activity [33]: 2.88 | Activity [34]: 1.37 | Activity [35]: 2.73 | Activity [36]: 1.92 | Time [37]: 2.7 days | Time [38]: 37.2 days | Time [39]: 6.9 days | Time [40]: >95 days | Activity [41]: 73% | Activity [42]: 50%
